High-throughput results (PubChem BioAssay)
Ba/F3 V617F tox = lowers viability of Ba/F3 cells expressing EpoR and JAK2V617F; inhibition, % at 5.6 µM; ATP luminescence; actives 1.1% (n = 220,000); AID 1446;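 active = inhibition above the campaign mean plus 3 SD over all tested compounds, cut at about 24% in these data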;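 also: cytokine-independent growth of Ba/F3 cells driven by EpoR plus mutant JAK2; 0% = DMSO-treated cells and 100% = JAK inhibitor I control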
b-catenin transl = alters nuclear translocation of beta-catenin in HeLa cells. immunofluorescence imaging. nuclear translocation activity, % at 5 µM. actives 0.3% (n = 190,000). AID 1665;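 active = nuclear translocation activity above 50% at 5 µM, with a well cell count of 50 or more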;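 also: per-cell ratio of nuclear to cytoplasmic median beta-catenin stain intensity; plate controls were DMSO negative control for no effect and GSK-3 inhibitor IX positive control for full effect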
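test system = HeLa cells, endogenous beta-catenin | dosing = single 5 µM dose plus 0.02–20 µM confirmation series | times = compound treatment 24 h, 37°C, 5% CO2 | technique = beta-catenin immunofluorescence imaging with DAPI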
IEC-6 cytotox = IEC-6 cytotoxicity, counter-screen for KLF5 inhibitors; luminescence viability; actives 0.78% (n = 290,000); AID 1825; inhibition, % at 5 µM;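 also: 0% = plate median of test compound wells and 100% = cytotoxic reference compound wells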
BaF3 parental = counter-screen for JAK2V617F inhibitors: parental Ba/F3 viability inhibitors; CellTiter-Glo ATP luminescence; inhibition, % at 5.6 µM; actives 1.1% (n = 220,000);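 active = inhibition above a per-campaign cutoff, the mean inhibition of all tested compounds plus 3 SD, cut at about 27% in these data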;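 also: 0% = DMSO wells and 100% = JAK Inhibitor I control wells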
MT stabilize HCS = stabilizes microtubules in HeLa cells. HeLa tubulin immunostaining HCS, 24 h; share of cells brighter than vehicle mean+2SD. % tubulin-high responders, % at 10 µM. actives 0.83% (n = 200,000);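 active = plate Z-score above 3 for both tubulin-high and condensed-nucleus cell shares, with cell loss under 80%, at 10 µM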;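 also: anti alpha tubulin signal scored within the nucleus-defined area of each cell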
KLF5 inh = suppresses KLF5 promoter-driven expression; DLD-1 KLF5 promoter-luciferase reporter, luminescence; inhibition, % at 5 µM; actives 0.23% (n = 290,000); AID 1700;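 active = inhibition above a per-plate limit of that plate's mean compound inhibition plus 3 SD, cut at about 60% in these data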;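 also: 0% = DMSO wells and 100% = LY294002 at 200 µM; higher means less KLF5 promoter-driven luciferase light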
IEC-6 tox confirm = confirmation of cytotoxic compounds in rat IEC-6 intestinal epithelial cells; shares compounds with IEC-6 cytotox; actives 63% (n = 1,900); inhibition, % at 5 µM; IEC-6 rat intestinal epithelial viability, luminescence;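 also: 0% = vehicle and 100% = reference cytotoxic drug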
* = called active by the depositor; nt = not tested or not shown. Hits are enriched below; roughly 2.1% of the tested compounds scored in any of these assays. Rule as the data show it, unless noted: active = inhibition above about 22%; inactive = the rest.

SMILES	Ba/F3 V617F tox	b-catenin transl	IEC-6 cytotox	BaF3 parental	MT stabilize HCS	KLF5 inh	IEC-6 tox confirm
Cc1ccc(C(=O)c2cc([N+](=O)[O-])ccc2N2CCCCC2)cc1	79.5*	71.6*	88.9*	76.4*	8.8	55.9	65.2*
CCCCCn1c(Sc2nc3ccccc3s2)nc2c1c(=O)[nH]c(=O)n2C	0.5	-2.9	6.8	4.0	1.9	-18.1	nt
CC(C)(C)OC(=O)NC1CC2CCCC(C1)N2Cc1ccccc1 (configuration not stated)	nt	nt	2.5	nt	nt	-43.8	nt
c1ccc(CNc2nc(NCc3ccco3)nc(N3CCOCC3)n2)cc1	0.6	0.7	2.0	3.5	1.3	-17.1	nt
O=C(CCCn1cc([N+](=O)[O-])cn1)Nc1cccnc1	-2.1	-0.4	2.8	-9.5	nt	-33.5	nt
Cc1noc(/C=C/N(C)C)c1S(=O)(=O)N1CCCC(C(=O)NCCC2=CCCCC2)C1 (configuration not stated)	-2.6	nt	7.4	4.8	4.8	-21.5	-9.4
COc1ccc(C(=O)n2c(-c3ccco3)nc3ccccc32)cc1	10.3	74.6*	47.6*	8.2	23.5*	24.7	35.8*
O=C(O)c1cccnc1Nc1ccc(Cl)cc1	28.5*	2.8	34.0*	33.3*	4.3	-11.3	22.8*
COC(=O)CCS(=O)(=O)c1nc(-c2ccccc2)cc(C(F)(F)F)n1	2.6	2.2	4.0	7.1	3.9	-23.1	nt
CC(C)c1ccc(CNC(=O)C(=O)NCC2CCCO2)cc1 (configuration not stated)	0.2	nt	3.0	8.8	4.1	-35.0	nt
C1=CC2CC1CC2CN1CCN(Cc2ccccc2)CC1 (configuration not stated)	0.2	3.1	1.0	5.9	2.2	-53.8	nt
CC(/C=N/NC(=O)c1n[nH]c2c1CCC2)=C\c1ccccc1	82.9*	214.7*	85.5*	79.7*	10.5	11.1	62.2*
CN(CC1CCCO1)S(=O)(=O)c1ccc(C(=O)Nc2nnc(-c3ccccc3)o2)cc1 (configuration not stated)	nt	nt	26.7*	nt	nt	50.9	6.3
Cc1cc(C)n(-c2nc3ccccc3c(=O)n2OCC(=O)OCc2ccccc2)n1	-0.6	-1.7	57.6*	3.7	1.6	7.8	30.2*
COc1ccc(/C=N\NC(=O)c2sccc2C)cc1Cn1nc(C)cc1C	nt	nt	45.5*	nt	nt	-17.1	24.5*
CC(C)C(CCNC1CCN(C)CC1)c1ccc(Cl)cc1 (configuration not stated)	nt	nt	35.7*	nt	nt	-47.6	56.5*
COC(=O)c1[nH]c2c(c1C)C(=O)CC(c1ccc(C)cc1)C2 (configuration not stated)	1.0	2.4	4.9	4.4	2.7	-17.3	nt
Clc1ccc2nc(SCc3nnc(-c4ccccc4)o3)[nH]c2c1	-4.3	-2.1	3.6	4.4	1.9	6.5	nt
COc1ccccc1NC(=O)Cn1nnc(C(=O)NCc2cccs2)c1N	nt	nt	79.2*	nt	nt	55.7	53.5*
COC(=O)c1cc(C(=O)N2CCN(c3cccc(C)c3C)CC2)cc([N+](=O)[O-])c1	49.4*	90.8*	37.4*	68.5*	15.4*	47.4	32.8*
Clc1ccc(C2Nc3cccc4cccc(c34)N2)cc1Cl	nt	nt	-2.4	nt	nt	19.1	nt
O=C(c1cccc(N2CCCC2=O)c1)N1CCN(c2cccc(Cl)c2)CC1	nt	nt	44.2*	nt	nt	13.4	17.4
COc1ccc(NC(=O)C(NC(=O)c2ccccc2)C(C)C)cc1 (configuration not stated)	-0.9	-2.0	-4.7	6.9	1.5	-18.0	nt
COC(=O)c1ccc(-n2c(C)cc(C(=O)CSc3cccc[n+]3[O-])c2C)cc1	0.3	-1.9	7.5	2.1	2.3	6.4	nt
Cc1cccc(OCCCN2C(=O)C(=O)c3cc(C)ccc32)c1	3.7	0.1	43.8*	6.5	2.6	-21.9	14.7
SMILES	Ba/F3 V617F tox	b-catenin transl	IEC-6 cytotox	BaF3 parental	MT stabilize HCS	KLF5 inh	IEC-6 tox confirm
COc1cc2c(c(OC)c1OC)-c1ccc(NC(=O)c3ccc(F)cc3)c(=O)cc1[C@@H](NC(C)=O)CC2	nt	nt	26.0*	nt	nt	17.5	52.6*
O=c1[nH]nc(-c2ccc(F)cc2)cc1Cc1cccs1	0.6	0.5	6.4	-1.9	nt	-10.7	nt
Cc1ccc(C(=O)c2cc([N+](=O)[O-])ccc2N2CCN(C)CC2)cc1	5.9	70.6*	44.1*	26.3	40.8*	15.0	38.0*
COc1ccccc1NC(=O)N1CCC(c2nc3cc(C)c(C)cc3[nH]2)CC1	83.1*	40.5	82.0*	81.1*	18.1*	47.0	58.8*
c1ccc(CCNc2ccnc3cc4ccccc4cc23)cc1	53.5*	2.2	87.1*	42.8*	30.9*	-75.1	43.3*
COc1ccc(S(=O)(=O)Nc2cc(Cl)ccc2OC)cc1	81.3*	45.1	68.5*	71.9*	23.7*	58.8	52.6*
O=C(OCC(=O)N1CCN(C(=O)c2ccco2)CC1)c1cc(=O)c2ccccc2o1	1.2	-1.3	-0.5	3.5	1.4	-0.3	nt
CCSc1nnc(NC(=O)c2nc(S(=O)(=O)Cc3ccc(F)cc3)ncc2Cl)s1	nt	nt	-5.6	nt	nt	-6.5	nt
O=S(=O)(Nc1ccc(N2CCCCC2)cc1)c1ccc(F)cc1	-2.1	-2.4	0.9	0.2	nt	-16.7	nt
